Results taken from ChEMBL document CHEMBL1154716, “Synthesis of some new S-triazine based chalcones and their derivatives as potent antimicrobial agents” (2010).
≈ marks a conversion by molar mass, not a printed value. Calls of active or inactive are those of the source. No cut-off for these calls is given here.

What was measured:
[1] = test system: Bacillus cereus; assay: Antimicrobial activity against Bacillus cereus at 10 ug/disk after 24 hrs by disk diffusion assay; type: functional; settings: for zone of inhibition at 10 µg/disc: read-out: IZ
Outline: (§1)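 Disc diffusion on 4 mm filter discs. Bacteria are grown overnight in LB at 28 C, then adjusted in saline to 1.0 × 10^5 cfu/ml. The suspension is mixed into top agar over peptone agar plates. Plates are incubated 24 h at 28 C, and growth-inhibition zone diameter is measured. Streptomycin and ampicillin controls are applied from a 1 mg/ml stock. Tests are done in duplicate.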

[2] = test system: Micrococcus flavus; assay: Antimicrobial activity against Micrococcus flavus at 10 ug/disk after 24 hrs by disk diffusion assay; type: functional; settings: read-out: IZ; outline: as §1
[3] = test system: Staphylococcus aureus; assay: Antimicrobial activity against Staphylococcus aureus at 10 ug/disk after 24 hrs by disk diffusion assay; type: functional; settings: for zone of inhibition at 10 µg/disc: read-out: IZ; outline: as §1
[4] = test system: Escherichia coli; assay: Antimicrobial activity against Escherichia coli at 10 ug/disk after 24 hrs by disk diffusion assay; type: functional; settings: read-out: IZ; outline: as §1
[5] = test system: Pseudomonas aeruginosa; assay: Antimicrobial activity against Pseudomonas aeruginosa at 10 ug/disk after 24 hrs by disk diffusion assay; type: functional; outline: as §1
[6] = test system: Enterobacter cloacae; assay: Antimicrobial activity against Enterobacter cloacae at 10 ug/disk after 24 hrs by disk diffusion assay; type: functional; settings: for zone of inhibition at 10 µg/disc: read-out: IZ; outline: as §1
[7] = test system: Salmonella typhimurium; assay: Antimicrobial activity against Salmonella Typhimurium at 10 ug/disk after 24 hrs by disk diffusion assay; type: functional, organism-based; settings: Salmonella enterica subsp. enterica serovar Typhimurium; outline: as §1
[8] = test system: Listeria monocytogenes; assay: Antimicrobial activity against Listeria monocytogenes at 10 ug/disk after 24 hrs by disk diffusion assay; type: functional; outline: as §1
[9] = test system: Bacillus cereus; assay: Antimicrobial activity against Bacillus cereus at 1 umol/disk after 24 hrs by disk diffusion assay; type: functional; outline: as §1
[10] = test system: Micrococcus flavus; assay: Antimicrobial activity against Micrococcus flavus at 1 umol/disk after 24 hrs by disk diffusion assay; type: functional; outline: as §1
[11] = test system: Staphylococcus aureus; assay: Antimicrobial activity against Staphylococcus aureus at 1 umol/disk after 24 hrs by disk diffusion assay; type: functional; outline: as §1
[12] = test system: Escherichia coli; assay: Antimicrobial activity against Escherichia coli at 1 umol/disk after 24 hrs by disk diffusion assay; type: functional; outline: as §1
[13] = test system: Enterobacter cloacae; assay: Antimicrobial activity against Enterobacter cloacae at 1 umol/disk after 24 hrs by disk diffusion assay; type: functional; outline: as §1
[14] = test system: Salmonella typhimurium; assay: Antimicrobial activity against Salmonella Typhimurium at 1 umol/disk after 24 hrs by disk diffusion assay; type: functional, organism-based; settings: Salmonella enterica subsp. enterica serovar Typhimurium; outline: as §1
[15] = test system: Listeria monocytogenes; assay: Antimicrobial activity against Listeria monocytogenes at 1 umol/disk after 24 hrs by disk diffusion assay; type: functional; outline: as §1
[16] = test system: Bacillus cereus; assay: Antimicrobial activity against Bacillus cereus at 1 umol/spot after 18 hrs by TLC-bioautographic method; type: functional
Outline: (§2)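 TLC bioautography. Samples are spotted on silica gel TLC plates, then sprayed with bacteria (1.0 × 10^5 cfu/ml) in tryptic soy broth. Plates are incubated 18 h at 37 C and sprayed with 3% aqueous p-iodonitrotetrazolium violet. After a further 3 h, growth is stopped with 70% EtOH. White zones on a pink background are scored as inhibition-zone diameter with standard errors.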

[17] = test system: Micrococcus flavus; assay: Antimicrobial activity against Micrococcus flavus at 1 umol/spot after 18 hrs by TLC-bioautographic method; type: functional; outline: as §2
[18] = test system: Staphylococcus aureus; assay: Antimicrobial activity against Staphylococcus aureus at 1 umol/spot after 18 hrs by TLC-bioautographic method; type: functional; outline: as §2
[19] = test system: Escherichia coli; assay: Antimicrobial activity against Escherichia coli at 1 umol/spot after 18 hrs by TLC-bioautographic method; type: functional; outline: as §2
[20] = test system: Pseudomonas aeruginosa; assay: Antimicrobial activity against Pseudomonas aeruginosa at 1 umol/spot after 18 hrs by TLC-bioautographic method; type: functional; outline: as §2
[21] = test system: Enterobacter cloacae; assay: Antimicrobial activity against Enterobacter cloacae at 1 umol/spot after 18 hrs by TLC-bioautographic method; type: functional; outline: as §2
[22] = test system: Salmonella typhimurium; assay: Antimicrobial activity against Salmonella Typhimurium at 1 umol/spot after 18 hrs by TLC-bioautographic method; type: functional; outline: as §2
[23] = test system: Listeria monocytogenes; assay: Antimicrobial activity against Listeria monocytogenes at 1 umol/spot after 18 hrs by TLC-bioautographic method; type: functional; outline: as §2
[24] = test system: Bacillus cereus; assay: Antimicrobial activity against Bacillus cereus after 24 hrs by microdilution technique; type: functional
Outline: (§3)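 Broth microdilution in LB medium. Inoculum is 1.0 × 10^4 cfu per well, from a saline-adjusted suspension of 1.0 × 10^5 cfu/ml. Compounds are dissolved in DMSO. Incubated 24 h at 28 C. MIC is the lowest concentration with no visible growth under a binocular microscope. MBC is read by subculture into fresh broth for 72 h, with no growth taken as 99.5% kill. OD is read at 655 nm.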

[25] = test system: Micrococcus flavus; assay: Antimicrobial activity against Micrococcus flavus after 24 hrs by microdilution technique; type: functional; outline: as §3
[26] = test system: Staphylococcus aureus; assay: Antimicrobial activity against Staphylococcus aureus after 24 hrs by microdilution technique; type: functional; outline: as §3
[27] = test system: Escherichia coli; assay: Antimicrobial activity against Escherichia coli after 24 hrs by microdilution technique; type: functional; outline: as §3
[28] = test system: Pseudomonas aeruginosa; assay: Antimicrobial activity against Pseudomonas aeruginosa after 24 hrs by microdilution technique; type: functional; outline: as §3
[29] = test system: Enterobacter cloacae; assay: Antimicrobial activity against Enterobacter cloacae after 24 hrs by microdilution technique; type: functional; outline: as §3
[30] = test system: Salmonella typhimurium; assay: Antimicrobial activity against Salmonella Typhimurium after 24 hrs by microdilution technique; type: functional, Salmonella enterica subsp. enterica serovar Typhimurium; settings: Salmonella enterica; outline: as §3
[31] = test system: Listeria monocytogenes; assay: Antimicrobial activity against Listeria monocytogenes after 24 hrs by microdilution technique; type: functional; outline: as §3
[32] = test system: Pseudomonas aeruginosa; assay: Antimicrobial activity against Pseudomonas aeruginosa at 1 umol/disk after 24 hrs by disk diffusion assay; type: functional; outline: as §1
[33] = Salmonella enterica subsp. enterica serovar Typhimurium

| MIC [24] [µM] | MIC [25] [µM] | SMILES | zone of inhibition at 10 µg/disc [2] [mm] | zone of inhibition at 10 µg/disc [4] [mm] | inhibition zone (IZ) [7] | inhibition zone (IZ) [8] | inhibition zone (IZ) [10] [millimeter] | inhibition zone (IZ) [12] [millimeter] | inhibition zone (IZ) [14] | inhibition zone (IZ) [15] | inhibition zone (IZ) [16] | inhibition zone (IZ) [17] | inhibition zone (IZ) [18] | inhibition zone (IZ) [19] | inhibition zone (IZ) [20] | inhibition zone (IZ) [21] | inhibition zone (IZ) [23] | MBC [24] [µM] | MBC [25] [µM] | MBC [26] [µM] | other results |
| --- | --- | --- | --- | --- | --- | --- | --- | --- | --- | --- | --- | --- | --- | --- | --- | --- | --- | --- | --- | --- | --- |
| 211 (≈ 100 µg/mL) | 422 (≈ 200 µg/mL) | O=C(/C=C/c1ccco1)c1ccc(Nc2nc(Nc3ccccc3)nc(Nc3ccccc3)n2)cc1 | 8 | 8 | inactive | inactive | 0.04 | 0.04 | inactive | inactive | 0.07 millimeter | 0.07 millimeter | 0.08 millimeter | 0.08 millimeter | inactive | 0.08 millimeter | 0.08 millimeter | 422 (≈ 200 µg/mL) | 844 (≈ 400 µg/mL) | 844 (≈ 400 µg/mL) | inhibition zone (IZ) [1]: inactive; inhibition zone (IZ) [3]: inactive; zone of inhibition at 10 µg/disc ([5]; read-out: IZ): 6 mm; inhibition zone (IZ) [6]: inactive; inhibition zone (IZ) [9]: inactive; inhibition zone (IZ) [11]: inactive; inhibition zone (IZ) [13]: inactive; inhibition zone (IZ) [22, 33]: inactive; MIC [26]: 422 µM (≈ 200 µg/mL); MBC [27]: 422 µM (≈ 200 µg/mL); MIC [27]: 211 µM (≈ 100 µg/mL); MBC [28]: 422 µM (≈ 200 µg/mL); MIC [28]: 211 µM (≈ 100 µg/mL); MBC [29]: 422 µM (≈ 200 µg/mL); MIC [29]: 211 µM (≈ 100 µg/mL); MBC [30]: 422 µM (≈ 200 µg/mL); MIC [30]: 211 µM (≈ 100 µg/mL); MBC [31]: 844 µM (≈ 400 µg/mL); MIC [31]: 422 µM (≈ 200 µg/mL) |
| 43 (≈ 25 µg/mL) | 86 (≈ 50 µg/mL) | CN[C@@H]1[C@H](O[C@H]2[C@H](O[C@H]3[C@H](O)[C@@H](O)[C@H](N=C(N)N)[C@@H](O)[C@@H]3N=C(N)N)O[C@@H](C)[C@]2(O)C=O)O[C@@H](CO)[C@H](O)[C@H]1O [STREPTOMYCIN] | 20 | 10 | inactive | inactive | 0.1 | 0.06 | inactive | inactive | 0.08 millimeter | 0.05 millimeter | 0.04 millimeter | 0.06 millimeter | 0.08 millimeter | 0.07 millimeter | 0.08 millimeter | 86 (≈ 50 µg/mL) | 172 (≈ 100 µg/mL) | 344 (≈ 200 µg/mL) | zone of inhibition at 10 µg/disc [1]: 18 mm; zone of inhibition at 10 µg/disc [3]: 13 mm; inhibition zone (IZ) [5]: inactive; zone of inhibition at 10 µg/disc [6]: 12 mm; inhibition zone (IZ) [32]: inactive; inhibition zone (IZ) [22]: 0.08 millimeter; MIC [26]: 172 µM (≈ 100 µg/mL); MBC [27]: 344 µM (≈ 200 µg/mL); MIC [27]: 172 µM (≈ 100 µg/mL); MBC [28]: 344 µM (≈ 200 µg/mL); MIC [28]: 172 µM (≈ 100 µg/mL); MBC [29]: 344 µM (≈ 200 µg/mL); MIC [29]: 172 µM (≈ 100 µg/mL); MBC [30]: 344 µM (≈ 200 µg/mL); MIC [30]: 172 µM (≈ 100 µg/mL); MBC [31]: 516 µM (≈ 300 µg/mL); MIC [31]: 258 µM (≈ 150 µg/mL) |
| 248 (≈ 86.7 µg/mL) | 248 (≈ 86.7 µg/mL) | CC1(C)S[C@@H]2[C@H](NC(=O)[C@H](N)c3ccccc3)C(=O)N2[C@H]1C(=O)O [AMPICILLIN] | 8 | 6 | inactive | inactive | 0.03 | 0.02 | inactive | inactive | inactive | inactive | inactive | inactive | inactive | inactive | inactive | 372 (≈ 130 µg/mL) | 372 (≈ 130 µg/mL) | 372 (≈ 130 µg/mL) | zone of inhibition at 10 µg/disc [1]: 10 mm; zone of inhibition at 10 µg/disc [3]: 8 mm; inhibition zone (IZ) [5]: inactive; zone of inhibition at 10 µg/disc [6]: 6 mm; inhibition zone (IZ) [32]: inactive; inhibition zone (IZ) [22, 33]: inactive; MIC [26]: 248 µM (≈ 86.7 µg/mL); MBC [27]: 492 µM (≈ 172 µg/mL); MIC [27]: 372 µM (≈ 130 µg/mL); MBC [28]: 1240 µM (≈ 433 µg/mL); MIC [28]: 744 µM (≈ 260 µg/mL); MBC [29]: 492 µM (≈ 172 µg/mL); MIC [29]: 372 µM (≈ 130 µg/mL); MBC [30]: 492 µM (≈ 172 µg/mL); MIC [30]: 248 µM (≈ 86.7 µg/mL); MBC [31]: 744 µM (≈ 260 µg/mL); MIC [31]: 372 µM (≈ 130 µg/mL) |
